Bioassay records: PubChem, several laboratories
S1P3 ag: S1P3 (human) receptor agonism; S1P3 NFAT-BLA reporter cells, FRET ratio; relative to 1 µM S1P, basal subtracted; activation, % at 4.5 µM; 60,000 compounds, 0.1% hits;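 active = activation above the screen-wide mean plus 3 SD, cut at about 4.5% in these data, passing the limit was not always enough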
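Assay system: CHO cells stably expressing human S1P3, Gα16 and NFAT-β-lactamase reporter. Timing: overnight plating, 4 h compound 37 °C, 2 h substrate RT. Signal: β-lactamase FRET emission ratio 460/535 nm. Measure: percent activation versus median 1 µM S1P response, basal-subtracted, per plate. Repeats: primary screen single test, confirmation screen in triplicate.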
S1P1 ag pot: agonists and agonism potentiators of human S1P1 receptor | S1P1 CRE-bla cells, forskolin, beta-lactamase FRET, potentiator mode; S1P1 agonist co-added at EC20, 2 nM; 100% = saturating reference agonist, 0% = basal | activation, % at 9.5 µM | 56,000 compounds, 0.57% hits | AID 449;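 active = activation above a cutoff set at the mean activation of all tested compounds plus 3 SD, cut at about 54% in these data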;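 note: forskolin at 4 µM as EC80 and the EC20 agonist is SEW2871; 100% = SEW2871 at its EC100 plus forskolin at EC80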
M1 ag: M1 muscarinic receptor agonism. CHO-M1 cells, Fluo-4 calcium fluorescence, agonist mode; stronger effect = higher value. B-score at 10 µM. 64,000 compounds, 3% hits;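 active = fluorescence rise, raw or as B-score row- and column-corrected plate score, outside the 99.7% band of its plate's samples, either direction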
D1 mod: D1 dopamine receptor (human) allosteric modulation; 58,000 compounds, 5.9% hits; B-score at 10 µM; HEK293 D1, CRE-luciferase, dopamine EC30 potentiation; actives deviate in either direction; AID 641;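 active = luminescence count or its row- and column-corrected plate score outside the 99.7% band of the plate's sample wells, on either side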
M1 antagonist: M1 muscarinic receptor (rat) antagonism; CHO-M1 cells, Fluo-4 calcium, ACh EC80 antagonist mode; stronger effect = lower value; B-score at 10 µM; 64,000 compounds, 3.4% hits;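 active = calcium fluorescence response, raw or row-and-column corrected B-score, differing from the plate sample mean either way at a set confidence level, mostly lower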
Target sequence (P08482 whole entry, looked up): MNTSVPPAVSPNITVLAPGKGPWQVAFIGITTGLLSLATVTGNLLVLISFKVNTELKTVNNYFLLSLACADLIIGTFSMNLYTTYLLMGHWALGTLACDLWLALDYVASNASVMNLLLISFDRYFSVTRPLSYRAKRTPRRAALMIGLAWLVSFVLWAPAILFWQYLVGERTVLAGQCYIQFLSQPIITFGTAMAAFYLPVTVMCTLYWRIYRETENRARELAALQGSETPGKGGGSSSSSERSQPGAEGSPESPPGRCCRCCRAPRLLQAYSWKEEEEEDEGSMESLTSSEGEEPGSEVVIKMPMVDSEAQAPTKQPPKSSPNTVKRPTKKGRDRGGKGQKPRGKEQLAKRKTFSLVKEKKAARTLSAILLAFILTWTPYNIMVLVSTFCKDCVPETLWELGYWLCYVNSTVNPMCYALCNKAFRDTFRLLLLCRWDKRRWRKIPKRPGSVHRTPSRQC
M1 agonist conf: confirmation of rat M1 muscarinic receptor agonists. shares compounds with M1 ag. CHO-M1 cells, Fluo-4 calcium fluorescence, agonist mode; actives lie on both sides. fluorescence change (max-min) at 10 µM. 1,700 compounds, 19% hits. AID 1488;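 active = fluorescence change differs from the solvent-only DMSO control mean at a set confidence level in both duplicate runs; inconclusive = differs from solvent-only control mean in just one of two runs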;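 note: an EC20 dose of acetylcholine follows compound addition during the same imaging run; raw fluorescence intensity difference in instrument units with no normalization to controls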
M4 ag counter: rat M4 muscarinic agonism, M1 counter-screen. shares compounds with M1 ag. CHO M4/Gqi5 cells, Fluo-4 calcium fluorescence, agonist mode; actives lie on both sides. fluorescence change (max-min) at 10 µM. 1,700 compounds, 9% hits;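 active = fluorescence change differing from the plate's solvent-only control wells at 99.7% confidence in both duplicates, whether higher or lower; inconclusive = differs from solvent controls in only one of two duplicates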
Active calls of the source: *; u = inconclusive; x = not tested or not shown. Compounds with a hit are over-represented: about 11% of the library has one in this group of screens.

SMILES	S1P3 ag	S1P1 ag pot	M1 ag	D1 mod	M1 antagonist	M1 agonist conf	M4 ag counter
O=C(CSc1ccc(Cl)cc1)OCc1nnc(-c2ccccc2)o1	0.0	-3.1	-0.297	-0.937	0.115	x	x
CCn1c(SCC(=O)Nc2cccc(NC(=O)c3ccco3)c2)nnc1-c1cccs1	-0.7	-0.1	4.16*	1.2	-0.743	-10.5	-33.9
CCOc1ccc2nc(N3CCCC(C(=O)N4CCN(CC)CC4)C3)sc2c1 (stereo not given)	-1.1	-2.7	0.31	-0.794	-0.397	x	x
O=C(CN(Cc1ccco1)C(=O)CNS(=O)(=O)c1ccc(F)cc1)NCCc1ccccc1	0.4	-3.2	2.48*	-1.14	-0.958	u	u
O=C(c1ccc(N2C(=O)CCC2=O)cc1)N1CCN(c2ccccc2)CC1	-0.4	8.9	0.352	-0.00639	-0.538	x	x
Cc1ccc2c(CC(=O)OC(C)C(=O)NCc3ccc4c(c3)OCO4)coc2c1 (stereo not given)	0.0	-15.8	0.645	1.85	-0.187	x	x
CCN(CC)C(=O)CSc1nnc(-c2cccnc2)n1CCc1ccccc1	-1.2	-2.0	8.29*	-0.647	-0.0487	-23.6	-50.6
CCOC(=O)c1ccc(Nc2nnc(C(C)(C)C)c(=O)[nH]2)cc1	x	x	3.54*	0.0838	-0.415	-16.6	-1.08
COc1ccc(-c2noc(-c3cccc(Cl)c3)n2)cc1OC	x	x	-1.56	-1.44	0.772	x	x
Nc1c(NCCC2=CCCCC2)c(=O)[nH]c(=O)n1Cc1ccccc1	0.2	-19.9	-0.65	x	-0.00988	x	x
COc1ccc2c(C)nc(Nc3nc(C)cc(=O)[nH]3)nc2c1	0.6	-114.7	-0.239	-0.0989	0.155	x	x
CN(C)c1ccc(-c2ccccc2)nn1	x	x	-0.311	x	-0.63	x	x
Cc1nn(Cc2ccc(C(=O)NC(C)(C)C)o2)c(C)c1Br	-0.3	30.5	3.92*	-0.595	-1.89	16.8	-15.3
O=C(NCC(=O)N(Cc1ccccc1)C(C(=O)NC1CCCC1)c1ccco1)c1ccco1 (stereo not given)	0.1	5.7	9.4*	-0.84	-1.48	-12.3	-57.4
CCN1CCN(c2nc3ccccc3nc2C(C#N)C(=O)OCc2ccccc2)CC1 (stereo not given)	0.6	13.2	-2.67	-3.87	-0.933	x	x
COc1ccc(C2C3=C(CC(C)(C)CC3=O)Nc3c2c(=O)[nH]c(=O)n3Cc2ccccc2)cc1 (stereo not given)	-1.0	5.0	2.72*	-1.67	0.239	7.14	-35.5
COc1ccc(C2C3=C(CC(C)(C)CC3=O)Nc3c2c(=O)[nH]c(=O)n3Cc2ccccc2)cc1OC (stereo not given)	-0.7	-13.8	9.85*	0.426	-1.11	28.4	8.07
CN(Cc1ccccc1)Cc1c(F)cccc1F	-1.3	4.9	0.436	1.66	-0.041	x	x
CN1CCCc2cc3c(C(F)(F)F)cc(=O)oc3nc21	0.0	x	429*	2.57	-17.3*	2526*	2146*
Cc1ccc2nc(NC3=NCN(Cc4cccnc4)CN3)nc(C)c2c1	-0.7	1.0	0.245	x	0.628	x	x
CCN=C1SC(C(=O)Nc2cccc(OCC)c2)CC(=O)N1CC (stereo not given)	-2.2	11.6	7.6*	0.84	-0.411	-17.6	-14.6
Nc1c(N2CCCC2)cc(Cl)c2nonc12	-0.3	9.8	4.15*	0.0259	-0.509	8.62	-43
Cn1cnnc1SCc1ccc(-c2ccc(Br)cc2)o1	-0.5	14.5	0.00604	-0.323	-0.546	x	x
Cc1ccc(-c2nc3nc4ccccc4nc3n2Cc2ccco2)cc1	0.7	47.6	-0.841	-3.29	0.0261	x	x
Cc1cc(C)nc(SCC(=O)N2CCC(C(N)=O)CC2)n1	-0.1	-3.6	2.67*	-0.02	0.772	u	-43.7
CCc1nnc(NC(=O)Cn2nc(-c3ccccc3OC)ccc2=O)s1	0.6	-9.7	-0.496	-0.804	0.0835	x	x
Cc1cc(-c2ccccc2)nc2[n+]1CCN2C	0.3	12.7	-0.641	-0.213	-1.16	x	x
O=C(CCn1cccc1)Nc1cccc(F)c1	0.3	0.8	0.894	0.0299	0.655	x	x
O=C(Nc1cccc(F)c1)c1c(F)c(F)c(F)c(F)c1F	-0.5	25.4	3.7*	-0.943	-1.04	-0.429	-58.3
